The values that follow come from ChEMBL document CHEMBL6092224, “The Discovery and Preclinical Profile of ALG-000184, a Prodrug of the Potent Hepatitis B Virus Capsid Assembly Modulator ALG-001075” (J Med Chem, 2024).

Series [1] can be described thus: Efflux ratio of apparent permeability in human Caco-2 cells at 2 uM incubated for 1 hr. Format: ADME, cell-based. An outline of the steps:
(§1)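 Bidirectional transport across Caco-2 cells in HBSS, pH 7.4, 0.1% final DMSO. Compound was tested at 1 or 2 μM for 1 h at 37 °C, 5% CO2. Apical and basal samples gave apparent permeability A→B and B→A, and the efflux ratio.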
Background: Caco-2 monolayers are a common model of the intestinal barrier.

Series [2] can be described thus: Stability in simulated gastric fluid for >=13 hrs. Format: physicochemical. The note with it: simulated gi fluid. An outline of the steps: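 Stability tested in simulated gastric fluid containing pepsin and simulated intestinal fluid containing pancreatin.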
A short description of series [3]: Plasma protein binding in Cynomolgous monkey at 2 uM incubated for 4 to 24 hrs by equilibrium dialysis method. Type of series: ADME, cell-free, Macaca fascicularis. Particulars: cynomolgus monkey, time 4-24 hrs, read-out: PPB (converted). In a few lines: (§2)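 Rapid equilibrium dialysis in mouse, rat, dog, monkey or human plasma for 4 or 24 h at 2 μM.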
For orientation: In equilibrium dialysis free small molecules cross a membrane that holds back macromolecules.

Series [4] in a line: Plasma protein binding in human at 2 uM incubated for 4 to 24 hrs by equilibrium dialysis method. Type of series: ADME, cell-free. Particulars: time 4-24 hrs, read-out: PPB (converted). In a few lines:
as §2

The nature of series [5]: Prodrug conversion in Beagle dog assessed as formation of N-(3-cyano-4-fluorophenyl)-4-(2-((3-ethynyloxetan-3-yl)amino)-2-oxoacetyl)-1,3,5-trimethyl-1H-pyrrole-2-carboxamide metabolite at 6.3 mg/kg, po measured for 24 hrs. Format: ADME, organism-based, Canis lupus familiaris. Particulars: in vivo. In a few lines:
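Single oral prodrug dose at molar equivalent of 30 mg/kg (rats) or […] of parent in 95% PEG 400/5% copovidone; whole blood collected into 4 volumes 75% MeOH/25% acetonitrile, centrifuged, parent quantified by LC-MS/MS; noncompartmental PK analysis.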

A short description of series [6]: Prodrug conversion in high fat diet-fed Beagle dog assessed as formation of N-(3-cyano-4-fluorophenyl)-4-(2-((3-ethynyloxetan-3-yl)amino)-2-oxoacetyl)-1,3,5-trimethyl-1H-pyrrole-2-carboxamide metabolite at 5 mg/kg, po measured for 96 hrs. Format: ADME, organism-based, Canis lupus familiaris. Particulars: in vivo.
In series [7] the test system is Hepatitis B virus. Kind of series: Antiviral activity against HBV infected in human primary hepatocyte cells assessed as decrease in HBV DNA production pre-infected cells with virus followed by compound treatment for 3 days and subsequent replacement of medium with compound measured after 4 days by qPCR analysis. Type of series: functional, organism-based. An outline of the steps: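 Primary human hepatocytes, 80,000/well, infected at MOI 100 in medium with 4% PEG, 2% DMSO, 10% FBS for 24 h, then washed. Compound from 2000 nM in 1/5 dilutions added on day 5 and refreshed on day 8. Medium collected on day 12; extracellular HBV DNA extracted and quantified by qPCR. n = 5 independent experiments.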
On the technique in general: In qPCR the cycle at which signal appears reflects the starting amount.

Series [8] deals with Hepatitis B virus. The series is described as follows: Antiviral activity against HBV infected in human primary hepatocyte cells assessed as decrease in HBV RNA production pre-infected cells with virus followed by compound treatment for 3 days and subsequent replacement of medium with compound measured after 4 days by qPCR analysis. Type of series: functional, organism-based.

Series [9] is described as follows: Efflux ratio of apparent permeability in human Caco-2 cells at 1 uM incubated for 1 hr. Type of series: ADME, cell-based. In a few lines: as §1
Series [10] is described as follows: Plasma protein binding in rat at 1 uM incubated for 4 to 24 hrs by equilibrium dialysis method. Type of series: ADME, cell-free. Particulars: time 4-24 hrs, read-out: PPB (converted). In a few lines: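 Rapid equilibrium dialysis in mouse, rat, dog, monkey or human plasma for 4 or 24 h; test concentrations 1, […].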
Series [11] in a line: Ratio of drug concentration in blood to plasma in mouse at 5 uM incubated for 60 mins. Format: ADME, cell-free. An outline of the steps: (§3)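 Compound at 5 μM in whole blood of each species, 37 ± 1 °C for 60 min; blood-to-plasma ratio and red blood cell partitioning determined.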
Series [12] can be described thus: Ratio of drug concentration in blood to plasma in human at 5 uM incubated for 60 mins. Type of series: ADME, cell-free. An outline of the steps:
as §3

The nature of series [13]: Cmax in C57BL/6J mouse at 5 mg/kg, po by LC-MS/MS analysis. Format: ADME, organism-based. The note with it: in vivo. In a few lines: (§4)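 Single dose to fasted male C57BL6 mice, Sprague-Dawley rats, beagle dogs and cynomolgus monkeys, either IV at 1 mg/kg or PO as a solution at 5 mg/kg, in 80% PEG 400 in water. Plasma concentrations were measured by LC-MS/MS. PK parameters come from noncompartmental analysis using nominal doses and nominal sampling times.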

A short description of series [14]: Half life in C57BL/6J mouse at 5 mg/kg, po by LC-MS/MS analysis. Format: ADME, organism-based. Particulars: in vivo. In a few lines: as §4
The nature of series [15]: Clearance in Beagle dog at 1 mg/kg, iv by LC-MS/MS analysis. Type of series: ADME, organism-based, Canis lupus familiaris. Particulars: in vivo. In a few lines:
as §4

The nature of series [16]: Half life in Beagle dog at 5 mg/kg, po by LC-MS/MS analysis. Format: ADME, organism-based, Canis lupus familiaris. The note with it: in vivo. In a few lines: as §4
Series [17] in a line: Volume of distribution at steady state in Cynomolgous monkey at 1 mg/kg, iv by LC-MS/MS analysis. Format: ADME, organism-based, Macaca fascicularis. Particulars: cynomolgus monkey, in vivo, read-out: Vdss. An outline of the steps:
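Fasted males (C57BL6 mice, Sprague−Dawley rats, beagle dogs, cynomolgus monkeys) given a single IV dose of 1 mg/kg in 80% PEG 400 in water. Plasma concentrations measured by LC-MS/MS. Vss derived by noncompartmental analysis using nominal dose and nominal sampling times.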

Series [18] in a line: Tmax in Cynomolgous monkey at 5 mg/kg, po by LC-MS/MS analysis. Type of series: ADME, organism-based, Macaca fascicularis. Particulars: cynomolgus monkey, in vivo. In a few lines: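 Fasted males (C57BL6 mice, Sprague−Dawley rats, beagle dogs, cynomolgus monkeys) given a single oral solution dose of 5 mg/kg in 80% PEG 400 in water. Plasma sampled over time, analysed by LC-MS/MS. Noncompartmental analysis used nominal doses and nominal sampling times.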

Series [19] is described as follows: Oral bioavailability in Cynomolgous monkey at 5 mg/kg by LC-MS/MS analysis. Type of series: ADME, organism-based, Macaca fascicularis. Particulars: cynomolgus monkey, in vivo. In a few lines:
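Fasted male C57BL6 mice, Sprague–Dawley rats, beagle dogs, cynomolgus monkeys; single IV dose 1 mg/kg or PO solution 5 mg/kg in 80% PEG 400 in water; plasma concentrations measured, noncompartmental analysis with nominal doses and times; F from PO vs IV AUC.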

Series [20] is described as follows: Toxicity in C57BL/6 mouse infected with AAV-Hepatitis B virus assessed as change in body weight at 15 to 50 mg/kg, po qd for 56 days followed by induction of compound washout period for 14 days. Type of series: organism-based. Particulars: in vivo, 1680 h, dose 15-50 mg/kg, time 70 day.
Series [21] addresses Nuclear receptor subfamily 1 group I member 2 (Homo sapiens, UniProt O75469). Kind of series: Induction of PXR (unknown origin).
In series [22] the target is Solute carrier family 22 member 1 (Homo sapiens, UniProt O15245). Kind of series: Inhibition of OCT1 (unknown origin) transfected in HEK293 cells. Format: cell-based. An outline of the steps:
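HEK-293 cells transfected with the uptake transporter; uptake of known probe substrates measured with test compound at eight concentrations (0.0229–50.0 μM or 0.0457–100 μM); inhibition at each concentration used to calculate IC50.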

The test system of series [23] is Nav1.5. Kind of series: Inhibition of Nav1.5 (unknown origin) expressed in mammalian cells at 10 uM by automated patch-clamp method. Format: toxicity, cell-based, Homo sapiens. Particulars: mammalian cells expressing Nav1.5. In a few lines: (§5)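 Currents of hERG, Nav1.5 or Cav1.2 channels expressed in mammalian cells recorded by automated patch clamp (QPatch 48) at room temperature.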

Series [24] concerns Cav1.2. Kind of series: Inhibition of Cav1.2 (unknown origin) expressed in mammalian cells at 10 uM by automated patch-clamp method. Format: toxicity, cell-based, Homo sapiens. Particulars: mammalian cells expressing Cav1.2. An outline of the steps:
as §5

Series [25] is described as follows: Metabolic stability in Cynomolgous monkey hepatocytes assessed as half life at 1 uM incubated upto 180 mins. Particulars: cynomolgus monkey.

Each structure is given as a SMILES string.

Sequence of Solute carrier family 22 member 1 (O15245 whole entry): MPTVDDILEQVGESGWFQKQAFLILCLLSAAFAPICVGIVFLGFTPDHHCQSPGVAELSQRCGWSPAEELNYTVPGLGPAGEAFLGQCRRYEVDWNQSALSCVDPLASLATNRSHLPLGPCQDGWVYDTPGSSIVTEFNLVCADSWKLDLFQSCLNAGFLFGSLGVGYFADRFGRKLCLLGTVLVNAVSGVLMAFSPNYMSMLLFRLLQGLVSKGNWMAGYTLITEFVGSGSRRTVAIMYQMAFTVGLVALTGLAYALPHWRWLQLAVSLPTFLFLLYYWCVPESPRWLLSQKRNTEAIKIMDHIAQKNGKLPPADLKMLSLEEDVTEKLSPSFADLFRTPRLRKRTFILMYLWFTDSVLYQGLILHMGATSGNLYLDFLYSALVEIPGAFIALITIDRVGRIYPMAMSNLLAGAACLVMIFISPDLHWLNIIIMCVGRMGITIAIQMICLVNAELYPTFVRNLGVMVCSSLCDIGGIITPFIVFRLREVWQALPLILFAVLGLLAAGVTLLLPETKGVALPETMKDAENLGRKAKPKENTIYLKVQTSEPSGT
Sequence of Nuclear receptor subfamily 1 group I member 2 (O75469 whole entry): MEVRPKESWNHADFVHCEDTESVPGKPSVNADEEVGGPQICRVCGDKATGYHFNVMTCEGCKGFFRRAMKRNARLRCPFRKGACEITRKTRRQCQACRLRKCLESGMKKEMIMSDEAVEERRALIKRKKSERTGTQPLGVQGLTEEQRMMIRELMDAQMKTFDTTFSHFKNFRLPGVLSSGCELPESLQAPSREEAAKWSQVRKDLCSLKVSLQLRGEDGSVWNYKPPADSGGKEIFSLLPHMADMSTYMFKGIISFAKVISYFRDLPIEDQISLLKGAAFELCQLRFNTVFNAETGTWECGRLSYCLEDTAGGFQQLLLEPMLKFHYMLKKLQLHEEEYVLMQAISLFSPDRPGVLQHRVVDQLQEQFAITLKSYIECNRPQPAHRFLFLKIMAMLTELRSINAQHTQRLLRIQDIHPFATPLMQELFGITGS

In general, efflux ratio refers to the permeability from basolateral to apical divided by that in the opposite direction, in the common usage. Consider `C#CC1(N(COP(=O)([O-])[O-])C(=O)C(=O)c2c(C)c(C(=O)Nc3ccc(F)c(C#N)c3)n(C)c2C)COC1.[Na+].[Na+]`, for which, in series [1], the efflux ratio at 1 h, 2 µM is 1.9. In [2], the Stability entry is “Stable”. Moreover, the fraction unbound at 2 µM in [3] was 0.126; in series [4], 0.11. Also, the Drug metabolism result in series [5] and in series [6] was “metabolite_detected” throughout.
What is called EC50 is the midpoint of the concentration-response curve. A word on the Cmax: it is the maximum level reached in the sampled fluid or tissue. A word on the half-life: it is the time needed for the level to fall by half in the phase considered. Broadly, the clearance is a measure of how efficiently the substance is removed, as volume per time. Usually Tmax stands for the time from dosing to the highest level. By bioavailability is commonly meant the share of a dose that reaches the circulation, judged against a reference dose that is usually intravenous. Usually IC50 stands for the concentration at which inhibition is half-maximal. In the case of `C#CC1(NC(=O)C(=O)c2c(C)c(C(=O)Nc3ccc(F)c(C#N)c3)n(C)c2C)COC1`, the values for the EC50 in [7] and in series [8] were 0.00198 µM and 0.0547 µM, respectively. In series [9], the efflux ratio at 1 h, 1 µM came to 7.8. In series [10], the fraction unbound at 1 µM was 0.211. Moreover, the blood plasma ratio at 1 h, 5 µM in series [11] came out at 0.83; in series [12] it was 0.73. The compound also showed a peak concentration (Cmax) in series [13] of 2290 ng/mL. For the same compound, the half-life in [14] is 1.55 h; in series [16], 7.83 h. In series [15], the clearance is 1.97 mL/min/kg. The Vd in [17] came out at 0.89 L/kg. Besides, the time to peak (Tmax) in series [18] was 1.17 h. For the same compound, the bioavailability in series [19] amounted to 19.6%. Also, the values for the Activity result in [20] and in [21] were “Non-toxic” and “Not_active”, respectively. In addition, the IC50 in series [22] is > 11.8 µM; in series [23] it was > 10 µM; in [24], > 10 µM. Besides, the half-life at 1 µM in series [25] is > 6 h.
